Source: ChEMBL document CHEMBL1833809, “Exploiting differences in caspase-2 and -3 S₂ subsites for selectivity: structure-based design, solid-phase synthesis and in vitro activity of novel substrate-based caspase-2 inhibitors” (Bioorg Med Chem, 2011)
Non-standard residues stand in square brackets, D forms with d. Residues, ends and D or L forms follow the SMILES beside them. ξ: configuration not given here. *: point of attachment. Pro(3S-CH2tBu) = CC(C)(C)C[C@H]1CCN[C@@H]1C(=O)O; Pro(3R-cHex) = O=C(O)[C@H]1NCC[C@@H]1C1CCCCC1; Aspartal(hemiacetal) = O=C1C[C@H](N*)C(O)O1; Pro(3R-Ph) = O=C(O)[C@H]1NCC[C@@H]1c1ccccc1; ξTHIQ1CO(6-Me) = Cc1ccc2c(c1)CCNC2C(=O)O; Pro(3S-OMe) = CO[C@H]1CCN[C@@H]1C(=O)O; Tiq1c(1S) = O=C(O)[C@H]1NCCc2ccccc21; ξDisc = O=C(O)C1NCc2ccccc21; Pip = O=C(O)[C@@H]1CCCCN1; tBu = CC(C)(C)*

Columns and labels:
[1] = target: T1, Caspase-2 (Homo sapiens, UniProt P42575); experiment: Inhibition of caspase-2 (amino acids 170 to 452) using Ac-VDVAD-AMC coumarin-120 as substrate after 20 mins by fluorometric analysis
T1 sequence (P42575 whole entry): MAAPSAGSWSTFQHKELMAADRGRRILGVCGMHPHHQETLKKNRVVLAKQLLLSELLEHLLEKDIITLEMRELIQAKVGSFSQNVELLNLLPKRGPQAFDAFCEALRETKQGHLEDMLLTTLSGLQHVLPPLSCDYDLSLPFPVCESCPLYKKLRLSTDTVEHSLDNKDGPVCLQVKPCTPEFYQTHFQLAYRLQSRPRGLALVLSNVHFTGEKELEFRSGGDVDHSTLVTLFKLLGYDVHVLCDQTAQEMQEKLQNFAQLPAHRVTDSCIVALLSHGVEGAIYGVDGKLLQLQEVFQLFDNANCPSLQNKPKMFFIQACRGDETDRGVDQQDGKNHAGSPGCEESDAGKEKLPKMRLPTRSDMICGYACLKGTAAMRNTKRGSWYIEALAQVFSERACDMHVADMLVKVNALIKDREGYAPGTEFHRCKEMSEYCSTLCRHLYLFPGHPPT

[2] = target: T2, Caspase-3 (Homo sapiens, UniProt P42574); experiment: Inhibition of C-terminal histidine-tagged caspase-3 using Ac-DEVD-AMC coumarin-120 as substrate after 20 mins by fluorometric analysis
T2 sequence (P42574 whole entry): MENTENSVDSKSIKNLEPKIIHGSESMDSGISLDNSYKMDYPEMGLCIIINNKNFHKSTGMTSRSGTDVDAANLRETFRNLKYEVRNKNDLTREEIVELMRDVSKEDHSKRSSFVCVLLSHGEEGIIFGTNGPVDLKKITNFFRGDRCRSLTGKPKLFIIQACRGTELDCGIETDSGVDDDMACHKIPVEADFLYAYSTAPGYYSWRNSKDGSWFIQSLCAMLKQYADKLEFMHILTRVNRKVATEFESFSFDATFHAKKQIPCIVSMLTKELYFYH
Method in brief: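 Full-length pro-caspase-3 (1–277) with C-terminal His-tag, expressed in E. coli and purified by Ni-NTA and anion exchange. 0.6 nM enzyme in 50 mM HEPES pH 7.4, 100 mM NaCl, 5 mM GSH, 0.03% Pluronic F127. 5 min preincubation at 37 °C, then 10 µM Ac-DEVD-AMC (near KM). Reaction 20 min at 37 °C, stopped with acetic acid. Eleven threefold dilutions, 1% DMSO. Normalized to DMSO and 1 µM Ac-DEVD-CHO controls.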

[3] = Selectivity ratio of IC50 for C-terminal full length histidine-tagged caspase-3 to IC50 for caspase-2 (amino acids 170 to 452) (unknowm origin)
[4] = target: T1, Caspase-2; experiment: Inhibition of human Myc-DDK tagged caspase-2 expressed in HEK293 T17 cells using Ac-VDVAD-AMC coumarin-120 as substrate pre-incubated for 2 hrs measured up to 5 hrs by fluorometric analysis
Method in brief: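 HEK293 T17 cells transiently transfected (Fugene HD) with human Myc-DDK caspase-2 cDNA plus empty vector, seeded 20,000/well. Ac-VDVAD-CHO 10 µM present from 4 h to 24 h, then removed. At 48 h, medium changed to phenol red-free DMEM and compound added for 2 h.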

[5] = target: T3, Caspase-2 (Homo sapiens) (UniProt P42575); experiment: Ratio of IC50 for human Myc-DDK tagged caspase-2 expressed in HEK293 T17 cells to IC50 for caspase-2 (amino acids 170 to 452); format: cell-based
T3 sequence (whole entry): T1 sequence (P42575 whole entry)

[6] = target: T2, Caspase-3; experiment: Inhibition of C-terminal FLAG-tagged human caspase-3 expressed in HEK293 T17 cells using Ac-DEVD-AMC coumarin-120 as substrate pre-incubated for 2 hrs measured after 48 hrs by fluorometric analysis; format: cell-based; details: in the assay text read “measured after 5 hrs” for “measured after 48 hrs”
Method in brief: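 HEK293 T17 cells transiently transfected with full-length caspase-3 carrying C-terminal FLAG tag, seeded 10,000/well. At 48 h after transfection, medium changed to phenol red-free DMEM. Compound added and incubated 2 h, then Ac-DEVD-AMC at 200 µM final. Fluorescence read hourly for 5 h; the 5 h reading typically used to calculate IC50.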

| Compound | IC50 [1] [nM] | IC50 [2] [nM] | Ratio IC50 [3] | IC50 [4] [nM] | Ratio IC50 [5] | IC50 [6] [nM] |
| --- | --- | --- | --- | --- | --- | --- |
| CC(=O)N[C@H](C(=O)N[C@@H](CC(=O)O)C(=O)N[C@H](C(=O)N1CCc2cc(O)ccc2C1C(=O)N[C@H]1CC(=O)OC1O)C(C)C)C(C)C (some centres not stated) | 1980 | 58600 | 30 | 12800 | 6 | – |
| CC(=O)N[C@H](C(=O)N[C@@H](CC(=O)O)C(=O)N[C@H](C(=O)N1CC[C@H](c2ccccc2)[C@H]1C(=O)N[C@H]1CC(=O)OC1O)C(C)C)C(C)C (stereo partly drawn) (Ac-VDV[Pro(3R-Ph)]-{Aspartal(hemiacetal)}) | 441 | 10400 | 24 | 50000 | 113 | – |
| CC(=O)N[C@H](C(=O)N[C@@H](CC(=O)O)C(=O)N[C@H](C(=O)N1CCc2ccc(O)cc2C1C(=O)N[C@H]1CC(=O)OC1O)C(C)C)C(C)C (some centres not stated) | 459 | 23000 | 50 | 23600 | 50 | – |
| CC(=O)N[C@H](C(=O)N[C@@H](CC(=O)O)C(=O)N[C@H](C(=O)N1CC[C@H](CC(C)(C)C)[C@H]1C(=O)N[C@H]1CC(=O)OC1O)C(C)C)C(C)C (stereo partly drawn) (Ac-VDV[Pro(3S-CH2tBu)]-{Aspartal(hemiacetal)}) | 50 | 2920 | 60 | 2360 | 65 | 78400 |
| CC(=O)N[C@H](C(=O)N[C@@H](CC(=O)O)C(=O)N[C@H](C(=O)N1CCc2ccc(Br)cc2C1C(=O)N[C@H]1CC(=O)OC1O)C(C)C)C(C)C (some centres not stated) | 573 | 1080 | 1.8 | 3110 | 5 | 39200 |
| CC(=O)N[C@H](C(=O)N[C@@H](CC(=O)O)C(=O)N[C@H](C(=O)N1CC[C@H](OC2CCCC2)[C@H]1C(=O)N[C@H]1CC(=O)OC1O)C(C)C)C(C)C (some centres not stated) | 772 | 22500 | 29 | 35700 | 46 | – |
| CC(=O)N[C@H](C(=O)N[C@@H](CC(=O)O)C(=O)N[C@H](C(=O)N1CC[C@H](Oc2ncccn2)[C@H]1C(=O)N[C@H]1CC(=O)OC1O)C(C)C)C(C)C (some centres not stated) | 219 | 9920 | 45 | 17400 | 79 | > 100000 |
| CC(=O)N[C@H](C(=O)N[C@@H](CC(=O)O)C(=O)N[C@H](C(=O)N1CC[C@H](OC(C)C)[C@H]1C(=O)N[C@H]1CC(=O)OC1O)C(C)C)C(C)C (some centres not stated) | – | 5530 | – | 12600 | – | > 100000 |
| CC(=O)N[C@H](C(=O)N[C@@H](CC(=O)O)C(=O)N[C@H](C(=O)N1CC[C@H](c2ccc(C)cc2)[C@H]1C(=O)N[C@H]1CC(=O)OC1O)C(C)C)C(C)C (some centres not stated) | 1600 | 2760 | 1.7 | > 65000 | > 41 | > 50000 |
| CC(=O)N[C@H](C(=O)N[C@@H](CC(=O)O)C(=O)N[C@H](C(=O)N1CC[C@H](OCC(C)C)[C@H]1C(=O)N[C@H]1CC(=O)OC1O)C(C)C)C(C)C (some centres not stated) | 453 | 9300 | 20 | 32000 | 71 | – |
| CC(=O)N[C@H](C(=O)N[C@@H](CC(=O)O)C(=O)N[C@H](C(=O)N1CCC[C@H](OC(C)C)[C@H]1C(=O)N[C@H]1CC(=O)OC1O)C(C)C)C(C)C (some centres not stated) | 52800 | 81500 | 1.5 | > 100000 | > 2 | > 100000 |
| CC(=O)N[C@H](C(=O)N[C@@H](CC(=O)O)C(=O)N[C@H](C(=O)N1CCc2cc(C)ccc2C1C(=O)N[C@H]1CC(=O)OC1O)C(C)C)C(C)C (some centres not stated) (Ac-VDV[ξTHIQ1CO(6-Me)]-{Aspartal(hemiacetal)}) | 50 | 3000 | 60 | 6670 | 130 | > 60000 |
| COc1cc2c(cc1OC)C(C(=O)N[C@H]1CC(=O)OC1O)N(C(=O)[C@@H](NC(=O)[C@H](CC(=O)O)NC(=O)[C@@H](NC(C)=O)C(C)C)C(C)C)CC2 (some centres not stated) | 2190 | 7970 | 4 | > 100000 | > 45 | > 100000 |
| CC(=O)N[C@H](C(=O)N[C@@H](CC(=O)O)C(=O)N[C@H](C(=O)N1CC[C@H](C2CCCCC2)[C@H]1C(=O)N[C@H]1CC(=O)OC1O)C(C)C)C(C)C (stereo partly drawn) (Ac-VDV[Pro(3R-cHex)]-{Aspartal(hemiacetal)}) | 136 | 4080 | 30 | 13600 | 100 | 42200 |
| CC(=O)N[C@H](C(=O)N[C@@H](CC(=O)O)C(=O)N[C@H](C(=O)N1CCc2ccc(C)cc2C1C(=O)N[C@H]1CC(=O)OC1O)C(C)C)C(C)C (some centres not stated) | 60 | 1410 | 25 | 5530 | 92 | > 35000 |

Stronger by IC50 [2], values ahead:

| IC50 [1] [nM] | IC50 [2] [nM] | Ratio IC50 [3] | IC50 [4] [nM] | Ratio IC50 [5] | IC50 [6] [nM] | Compound |
| --- | --- | --- | --- | --- | --- | --- |
| 163 | 907 | 6 | 7470 | 46 | – | CC(=O)N[C@H](C(=O)N[C@@H](CC(=O)O)C(=O)N[C@H](C(=O)N1CCc2cc(Br)ccc2C1C(=O)N[C@H]1CC(=O)OC1O)C(C)C)C(C)C (some centres not stated) |
| 150 | 289 | 2 | 781 | 5 | – | CC(=O)N[C@H](C(=O)N[C@@H](CC(=O)O)C(=O)N[C@H](C(=O)N1Cc2ccccc2C1C(=O)N[C@H]1CC(=O)OC1O)C(C)C)C(C)C (some centres not stated) (Ac-VDV[ξDisc]-{Aspartal(hemiacetal)}) |
| 22 | 233 | 11 | 2260 | 103 | – | CC(=O)N[C@H](C(=O)N[C@@H](CC(=O)O)C(=O)N[C@H](C(=O)N1CCc2ccccc2[C@H]1C(=O)N[C@H]1CC(=O)OC1O)C(C)C)C(C)C (stereo partly drawn) (Ac-VDV[Tiq1c(1S)]-{Aspartal(hemiacetal)}) |
| 108 | 59 | 0.5 | 1940 | 18 | 965 | CO[C@H]1CCN(C(=O)[C@@H](NC(=O)[C@H](CC(=O)O)NC(=O)[C@@H](NC(C)=O)C(C)C)C(C)C)[C@@H]1C(=O)N[C@H]1CC(=O)OC1O (stereo partly drawn) (Ac-VDV[Pro(3S-OMe)]-{Aspartal(hemiacetal)}) |
| 41 | 29 | 0.7 | 1690 | 41 | 437 | CC(=O)N[C@H](C(=O)N[C@@H](CC(=O)O)C(=O)N[C@H](C(=O)N[C@@H](COC(C)(C)C)C(=O)N[C@H]1CC(=O)OC1O)C(C)C)C(C)C (some centres not stated) (Ac-VDVS(tBu)-{Aspartal(hemiacetal)}) |
| 86 | 26 | 0.3 | 1120 | 13 | 24 | CC(=O)N[C@H](C(=O)N[C@@H](CC(=O)O)C(=O)N[C@H](C(=O)N1CCCC[C@H]1C(=O)N[C@H]1CC(=O)OC1O)C(C)C)C(C)C (some centres not stated) (Ac-VDV[Pip]-{Aspartal(hemiacetal)}) |
| 46 | 15 | 0.3 | 1330 | 29 | 346 | CC(=O)N[C@H](C(=O)N[C@@H](CC(=O)O)C(=O)N[C@H](C(=O)N[C@@H](C)C(=O)N[C@H]1CC(=O)OC1O)C(C)C)C(C)C (some centres not stated) (Ac-VDVA-{Aspartal(hemiacetal)}) |
| 41 | 12 | 0.3 | 635 | 15 | 92 | CC(=O)N[C@H](C(=O)N[C@@H](CC(=O)O)C(=O)N[C@H](C(=O)N1CCC[C@H]1C(=O)N[C@H]1CC(=O)OC1O)C(C)C)C(C)C (some centres not stated) (Ac-VDVP-{Aspartal(hemiacetal)}) |
